# Source: ChEMBL document CHEMBL2321786, “Paclitaxel is an inhibitor and its boron dipyrromethene derivative is a fluorescent recognition agent for botulinum neurotoxin subtype A” (J Med Chem, 2013)
# pIC50: −log10 of the molar value. Activity calls are given as the source filed them. The rule behind the calls is not given here.
# What was measured:
# [1] = target: Botulinum neurotoxin type A (Clostridium botulinum) (UniProt P0DPI0); assay: Inhibition of Clostridium botulinum recombinant neurotoxin A light chain using SNAPtide as substrate at 10 uM after 1 hr by FRET assay relative to control
# Outline: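 Single-point FRET at 10 μM ligand: 10 nM light chain, 8 μM SNAPtide, pH 8.2, 37 °C, 1 h incubation, triplicate. Cleavage read at ex 490/em 523 nm. Percent inhibition calculated against uninhibited cleavage at the same substrate and enzyme levels.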
# [2] = target: Botulinum neurotoxin type A (Clostridium botulinum) (UniProt P0DPI0); assay: Binding affinity to nonactivated whole Clostridium botulinum biotinylated neurotoxin A in streptavidin-coated magnetic beads using [14C] labeled compound at 10 uM relative to control
# [3] = target: Botulinum neurotoxin type A (Clostridium botulinum) (UniProt P0DPI0); assay: Binding affinity to nonactivated whole Clostridium botulinum biotinylated neurotoxin A in streptavidin-coated magnetic beads at 10 uM after 1 hr by fluorescence intensity assay relative to control
# [4] = target: Botulinum neurotoxin type A (Clostridium botulinum) (UniProt P0DPI0); assay: Binding affinity to nonactivated whole Clostridium botulinum biotinylated neurotoxin A in streptavidin-coated magnetic beads using [14C] labeled compound at 50 uM relative to control
# [5] = target: Botulinum neurotoxin type A (Clostridium botulinum) (UniProt P0DPI0); assay: Binding affinity to Clostridium botulinum recombinant biotinylated neurotoxin A light chain incubated for 15 mins by scintillation proximity assay
# Outline: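 Scintillation proximity binding: [3H]paclitaxel at each concentration incubated with 7 nM biotinylated light chain for 15 min at room temperature. Streptavidin-coated polyvinyltoluene SPA beads (2 mg/mL) then added. Run in triplicate, read at 1 h intervals by scintillation counting. Counts corrected for nonspecific binding/nonproximity effects.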
# [6] = target: Botulinum neurotoxin type A (Clostridium botulinum, UniProt P0DPI0); assay: Inhibition of Clostridium botulinum recombinant neurotoxin A light chain using SNAPtide as substrate after 1 hr by FRET assay
# Outline: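 IC50 from a FRET dose-response: 10 nM light chain preincubated 30 min with inhibitor at 37 °C before adding SNAPtide (8 μM final). Fluorescence read at ex 490/em 523 nm and expressed relative to uninhibited cleavage. Triplicate wells with DMSO controls. IC50 from four-parameter nonlinear regression over two independent experiments.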
# [7] = target: Botulinum neurotoxin type A (Clostridium botulinum) (UniProt P0DPI0); assay: Binding affinity to nonactivated whole Clostridium botulinum biotinylated neurotoxin A in streptavidin-coated magnetic beads using [14C] labeled compound at 25 uM relative to control
# Sequence of Botulinum neurotoxin type A (Clostridium botulinum) (P0DPI0 2-448 limits assumed): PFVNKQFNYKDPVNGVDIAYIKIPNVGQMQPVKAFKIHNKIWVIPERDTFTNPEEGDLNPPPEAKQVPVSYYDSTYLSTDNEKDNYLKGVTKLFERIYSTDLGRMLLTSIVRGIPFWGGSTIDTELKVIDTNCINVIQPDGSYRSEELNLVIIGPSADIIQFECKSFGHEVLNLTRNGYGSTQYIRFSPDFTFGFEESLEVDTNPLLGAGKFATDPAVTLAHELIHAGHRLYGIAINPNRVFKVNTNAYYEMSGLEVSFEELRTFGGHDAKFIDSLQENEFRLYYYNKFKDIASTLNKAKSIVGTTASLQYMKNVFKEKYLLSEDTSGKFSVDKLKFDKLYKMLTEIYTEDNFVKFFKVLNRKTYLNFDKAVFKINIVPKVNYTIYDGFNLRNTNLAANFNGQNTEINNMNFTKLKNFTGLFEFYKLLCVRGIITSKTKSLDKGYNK
# Sequence of Botulinum neurotoxin type A (P0DPI0 2-448 limits assumed): as above
SMILES,inhibition [1],Activity [3],other results
CC[C@@]1([C@@H]2O[C@@H]([C@H]3O[C@@](O)(CO)[C@H](C)C[C@@H]3C)C[C@@H]2C)CC[C@H]([C@]2(C)CC[C@]3(C[C@H](O)[C@@H](C)[C@@H]([C@@H](C)[C@@H](OC)[C@H](C)C(=O)O)O3)O2)O1,38%,,
OCC1(O)OC[C@@H](O)[C@@H](O)[C@@H]1O (stereo partly drawn),0%,,Activity [2]: 5%
CC(=O)O[C@H]1C(=O)[C@@]2(C)[C@H]([C@H](OC(=O)c3ccccc3)[C@]3(O)C[C@H](OC(=O)[C@H](O)[C@@H](NC(=O)CCC4=[N+]5C(C=C4)Cc4ccc(/C=C/c6ccccc6)n4[B-]5(F)F)c4ccccc4)C(C)=C1C3(C)C)[C@]1(OC(C)=O)CO[C@@H]1C[C@@H]2O (stereo partly drawn),,46%,
CC(=O)O[C@H]1C(=O)[C@@]2(C)[C@H]([C@H](OC(=O)c3ccccc3)[C@]3(O)C[C@H](OC(=O)[C@H](O)[C@@H](NC(=O)CCC4=[N+]5C(C=C4)Cc4c(C)cc(C)n4[B-]5(F)F)c4ccccc4)C(C)=C1C3(C)C)[C@]1(OC(C)=O)CO[C@@H]1C[C@@H]2O (stereo partly drawn),,22%,
Nc1nc(N)c2nc(CNc3ccc(C(=O)N[C@@H](CCC(=O)O)C(=O)O)cc3)cnc2n1,11%,,
N[C@@H](CCCc1c(CC[C@H](N)C(=O)O)c[n+](CCCC[C@H](N)C(=O)O)cc1CC[C@H](N)C(=O)O)C(=O)[O-],25%,,
CC(=O)O[C@H]1C(=O)[C@@]2(C)[C@H]([C@H](OC(=O)c3ccccc3)[C@]3(O)C[C@H](OC(=O)[C@H](O)[C@@H](NC(=O)c4ccccc4)c4ccccc4)C(C)=C1C3(C)C)[C@]1(OC(C)=O)CO[C@@H]1C[C@@H]2O [PACLITAXEL],85%,,Activity [4]: 7%; Activity [5]: Active; pIC50 [6]: 5.28; Activity [7]: 7%
CC(=O)O[C@H]1C(=O)[C@]2(C)[C@@H](OC(=O)CCNC(=O)c3ccc(-c4c5cc(F)c(=O)cc-5oc5cc(O)c(F)cc45)c(C(=O)O)c3)C[C@H]3OC[C@@]3(OC(C)=O)[C@H]2[C@H](OC(=O)c2ccccc2)[C@]2(O)C[C@H](OC(=O)[C@H](O)[C@@H](NC(=O)c3ccccc3)c3ccccc3)C(C)=C1C2(C)C,,4%,
